In experiment [1] the target is T1, 5-hydroxytryptamine receptor 2C (Homo sapiens) (UniProt P28335).
T1 sequence (whole entry): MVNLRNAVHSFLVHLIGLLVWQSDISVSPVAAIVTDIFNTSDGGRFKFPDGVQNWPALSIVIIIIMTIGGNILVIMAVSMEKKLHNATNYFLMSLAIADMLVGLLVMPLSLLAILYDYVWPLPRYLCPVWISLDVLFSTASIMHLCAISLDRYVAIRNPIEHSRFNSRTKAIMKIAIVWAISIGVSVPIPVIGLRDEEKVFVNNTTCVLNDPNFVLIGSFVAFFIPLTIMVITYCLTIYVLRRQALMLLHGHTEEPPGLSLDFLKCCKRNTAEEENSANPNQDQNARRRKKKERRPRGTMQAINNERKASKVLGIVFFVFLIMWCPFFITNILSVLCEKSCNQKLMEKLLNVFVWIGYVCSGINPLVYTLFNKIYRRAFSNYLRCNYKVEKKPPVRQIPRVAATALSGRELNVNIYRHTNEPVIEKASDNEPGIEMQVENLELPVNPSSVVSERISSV
In words: Antagonist activity at human 5HT2C receptor expressed in HEK293 cells assessed as inhibition of 5HT-induced intracellular calcium release at 1 mM measured for 90 secs by fluorescence assay. Type of experiment: functional, cell-based. Put shortly:
(§1)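 Fluo-4/Ca²⁺ read-out in stable h5-HT2A or h5-HT2C HEK293 cells (HBSS/HEPES/probenecid buffer, pH 7.4). Antagonist was added after the dye-loading wash, then cells were challenged with an EC₇₅−EC₈₅ concentration of 5-HT. Emission at 525 nm was monitored up to 90 s after agonist addition. Duplicate, repeated in independent experiments.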
(Calcium assays in cells follow changes in intracellular calcium, usually with a dye or a luminescent sensor.)

In experiment [2] the target is T2, 5-hydroxytryptamine receptor 2A (Homo sapiens, UniProt P28223). As to the kind of experiment: Antagonist activity at human 5HT2A receptor expressed in HEK293 cells assessed as inhibition of 5HT-induced intracellular calcium release at 1 mM measured for 90 secs by fluorescence assay. Type of experiment: functional, cell-based. The essentials: as §1
Experiment [3] concerns the target T3, 5-hydroxytryptamine receptor 2C (Homo sapiens, UniProt P28335).
T3 sequence (P28335 whole entry): T1 sequence (whole entry)
In words: Agonist activity at human 5HT2C receptor expressed in HEK293 cells assessed as induction of intracellular calcium release measured for 90 secs by fluorescence assay. Type of experiment: functional, cell-based.

The target of experiment [4] is T2, 5-hydroxytryptamine receptor 2A. As to the kind of experiment: Agonist activity at human 5HT2A receptor expressed in HEK293 cells assessed as induction of intracellular calcium release measured for 90 secs by fluorescence assay. Type of experiment: functional, cell-based.
The target in experiment [5] is T1, 5-hydroxytryptamine receptor 2C (Homo sapiens). As to the kind of experiment: Agonist activity at human 5HT2C receptor expressed in HEK293 cells assessed as induction of intracellular calcium release at 1 mM measured for 90 secs by fluorescence assay. The format is functional, cell-based. The essentials:
(§2)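 Stable polyclonal h5-HT2A or h5-HT2C HEK293 cells plated on poly-D-lysine wells, loaded next day with Fluo-4/AM for 1 h at 37 °C. Buffer was HBSS with 20 mM HEPES, 1 mM CaCl₂, 1 mM MgCl₂, 2.5 mM probenecid, pH 7.4. Fluorescence read at 485/525 nm before and up to 90 s after agonist addition. Responses normalised to 5-HT on the same plate. Duplicate, 4−10 experiments.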

Experiment [6] addresses T2, 5-hydroxytryptamine receptor 2A. As to the kind of experiment: Agonist activity at human 5HT2A receptor expressed in HEK293 cells assessed as induction of intracellular calcium release at 1 mM measured for 90 secs by fluorescence assay. The format is functional, cell-based. Put shortly:
as §2

For experiment [7] the target is unchanged. In words: biochemical. Type of experiment: cell-based, tsA201.
Experiment [8] has as its target T3, 5-hydroxytryptamine receptor 2C. In words: Displacement of [3H]mesulergine from human 5HT2C receptor expressed in tsA201 cell membranes after 1 hr by scintillation counting analysis. For orientation: Loss of bound radioactivity is the signal in a displacement assay; it reports binding, not function.

The source made the active and inactive calls. The rule behind the calls is not given here.

T2 sequence (P28223 whole entry): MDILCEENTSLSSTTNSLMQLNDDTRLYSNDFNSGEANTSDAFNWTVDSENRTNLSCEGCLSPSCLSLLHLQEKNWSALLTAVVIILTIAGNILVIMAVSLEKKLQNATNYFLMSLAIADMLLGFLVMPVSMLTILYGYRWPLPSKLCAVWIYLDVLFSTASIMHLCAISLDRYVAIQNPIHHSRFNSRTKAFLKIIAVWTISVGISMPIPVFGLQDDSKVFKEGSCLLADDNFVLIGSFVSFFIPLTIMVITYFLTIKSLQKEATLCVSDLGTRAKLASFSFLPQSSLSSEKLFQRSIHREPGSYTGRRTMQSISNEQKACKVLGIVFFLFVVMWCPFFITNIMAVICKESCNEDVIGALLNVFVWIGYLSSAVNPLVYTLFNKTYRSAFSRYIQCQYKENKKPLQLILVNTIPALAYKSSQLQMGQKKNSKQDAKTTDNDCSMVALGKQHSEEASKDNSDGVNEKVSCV

On to `CCn1oc2c(c1=O)CCNC2`, for which the outcome in experiment [1], in experiment [2], in experiment [5] and in experiment [6] was inactive. Besides, the EC50 was above 1000 µM in experiment [3] (hek293, read-out: EC50); above 1000 µM in experiment [3] (read-out: pEC50 (converted)); above 1000 µM in experiment [4] (hek293, read-out: EC50); above 1000 µM in experiment [4] (read-out: pEC50 (converted)).
Regarding `O=c1c2c(on1Cc1ccccc1)CCCNC2`, the outcome in experiment [1], in experiment [2], in experiment [5] and in experiment [6] was inactive. Further, the EC50 was above 1000 µM in experiment [3] (hek293, read-out: EC50); above 1000 µM in experiment [3] (read-out: pEC50 (converted)); above 1000 µM in experiment [4] (hek293, read-out: EC50); above 1000 µM in experiment [4] (read-out: pEC50 (converted)).
Turning to `Oc1noc2c1CCNCC2`, the result in experiment [1], in experiment [2], in experiment [5] and in experiment [6] was inactive. Also, the EC50 in experiment [3] (hek293, read-out: EC50) is above 1000 µM; in experiment [3] (read-out: pEC50 (converted)), above 1000 µM; in experiment [4] (hek293, read-out: EC50) it was above 1000 µM; in experiment [4] (read-out: pEC50 (converted)), above 1000 µM. For the same compound, the Ki is above 300 µM in experiment [7] (read-out: Ki), above 316 µM in experiment [7] (read-out: pKi (converted)) and above 300 µM in experiment [8].
Take `CCOc1noc2c1CCN(C)CC2`: the outcome in experiment [1], in experiment [2], in experiment [5] and in experiment [6] was inactive. Also, the EC50 in experiment [3] (hek293, read-out: EC50) is above 1000 µM; in experiment [3] (read-out: pEC50 (converted)), above 1000 µM; in experiment [4] (hek293, read-out: EC50), above 1000 µM; in experiment [4] (read-out: pEC50 (converted)), above 1000 µM. In addition, the Ki was above 300 µM in experiment [7] (read-out: Ki), above 316 µM in experiment [7] (read-out: pKi (converted)) and above 300 µM in experiment [8].
Take `Cn1oc2c(c1=O)CNCC2`: the result in experiment [1], in experiment [2], in experiment [5] and in experiment [6] was inactive. In addition, the EC50 is above 1000 µM in experiment [3] (hek293, read-out: EC50); above 1000 µM in experiment [3] (read-out: pEC50 (converted)); above 1000 µM in experiment [4] (hek293, read-out: EC50); above 1000 µM in experiment [4] (read-out: pEC50 (converted)).
As for `CCn1oc2c(c1=O)CCN(C)CC2`, the result in experiment [1], in experiment [2], in experiment [5] and in experiment [6] was inactive. The EC50 is above 1000 µM in experiment [3] (hek293, read-out: EC50); above 1000 µM in experiment [3] (read-out: pEC50 (converted)); above 1000 µM in experiment [4] (hek293, read-out: EC50); above 1000 µM in experiment [4] (read-out: pEC50 (converted)). The Ki in experiment [7] (read-out: Ki) was above 300 µM; in experiment [7] (read-out: pKi (converted)), above 316 µM; in experiment [8], above 300 µM.
Turning to `O=c1c2c(on1Cc1ccccc1I)CCNCC2`, in experiment [8], the Ki was 7.2 µM.
In the case of `O=c1c2c(on1Cc1ccccc1)CCNC2`, the result in experiment [1], in experiment [2], in experiment [5] and in experiment [6] was inactive. For the same compound, the EC50 in experiment [3] (hek293, read-out: EC50) was above 1000 µM; in experiment [3] (read-out: pEC50 (converted)), above 1000 µM; in experiment [4] (hek293, read-out: EC50) it was above 1000 µM; in experiment [4] (read-out: pEC50 (converted)), above 1000 µM.
With `CCOc1noc2c1CCNC2`, the outcome in experiment [1], in experiment [2], in experiment [5] and in experiment [6] was inactive. Further, the EC50 is above 1000 µM in experiment [3] (hek293, read-out: EC50); above 1000 µM in experiment [3] (read-out: pEC50 (converted)); above 1000 µM in experiment [4] (hek293, read-out: EC50); above 1000 µM in experiment [4] (read-out: pEC50 (converted)).
In the case of `O=c1c2c(on1Cc1cccc(I)c1)CCNCC2`, in experiment [8], the Ki was 4.8 µM.
As to `CCn1oc2c(c1=O)CNCC2`, the result in experiment [1], in experiment [2], in experiment [5] and in experiment [6] was inactive. The EC50 was above 1000 µM in experiment [3] (hek293, read-out: EC50); above 1000 µM in experiment [3] (read-out: pEC50 (converted)); above 1000 µM in experiment [4] (hek293, read-out: EC50); above 1000 µM in experiment [4] (read-out: pEC50 (converted)).
